The text below walks through data of ChEMBL document CHEMBL1153523, “Design, synthesis, and biological activity of a family of novel ceramide analogues in chemoresistant breast cancer cells” (J Med Chem, 2009).

Data set [1] deals with MCF7. Nature of the data set: Inhibition of clonogenic survival of human MCF7 cells after 10 days by microscopy. Type of data set: functional, cell-based. The settings on record: MCF7, 240 h. An outline of the steps:
(§1)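 Clonogenic survival: cells were treated at 0.1 to 20 µM for 10 days. Colonies were then fixed and stained, and counts were expressed as percent of vehicle control.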

The subject of data set [2] is MDA-MB-231. The experiment in a line: Inhibition of clonogenic survival of endocrine-resistant human MDA-MB-231 cells after 10 days by microscopy. Type of data set: functional, cell-based. To be noted: MDA-MB-231, 240 h. In outline: as §1
Data set [3] has as its system MCF7. Nature of the data set: Inhibition of clonogenic survival of tumor necrosis factor-resistant human MCF7 cells after 10 days by microscopy. To be noted: MCF7, 240 h. Type of data set: functional, cell-based. In outline: as §1
Data set [4] deals with MCF7. The experiment in a line: Induction of apoptosis in human MCF7 cells assessed as appearance of nucleosomes in cytoplasm at 9.4 uM after 24 hrs by ELISA relative to DMSO control. The format is functional. An outline of the steps:
(§2)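 Apoptosis in MCF-7 cells was measured by a cell death detection ELISA after 24 h exposure at 8.3 or 9.4 µM. Values are mean ± SE of three independent experiments.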
(In general: In an ELISA, binding on a coated surface is turned into a signal by an enzyme label.)

Data set [5] can be described thus: Antiproliferative activity against human MCF10A cells at 100 uM after 24 hrs by MTT assay. The format is cell-based. To be noted: mcf-10a. An outline of the steps:
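Normal MCF10A breast epithelial cells were exposed to drug at 0.1–100 µM for 24 h, and proliferation was measured. Values are mean ± SE of four independent experiments.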

In data set [6] the test system is MCF7. The experiment in a line: Increase in endogenous dihydrosphingosine level in tumor necrosis factor-resistant human MCF7 cells at 10 uM after 24 hrs by ESI/MS/MS analysis relative to DMSO control. The format is functional. In outline: (§3)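 MCF-7, MDA-MB-231 or MCF-7TN-R cells were treated at 10 µM for 24 h, and cellular sphingolipid species were then quantified. Values are mean ± SE of two independent experiments.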

Data set [7] deals with MCF7. Nature of the data set: Decrease in endogenous sphingosine-1-phosphate level in human MCF7 cells at 10 uM after by ESI/MS/MS analysis. The format is functional, cell-based. In outline: as §3
The test system of data set [8] is MDA-MB-231. Nature of the data set: Decrease in endogenous sphingosine-1-phosphate level in endocrine-resistant human MDA-MB-231 cells at 10 uM after by ESI/MS/MS analysis. The format is functional, cell-based. In outline:
as §3

Data set [9] has as its system MCF7. The experiment in a line: Decrease in endogenous sphingosine-1-phosphate level in tumor necrosis factor-resistant human MCF7 cells at 10 uM after by ESI/MS/MS analysis. Type of data set: functional, cell-based. An outline of the steps: as §3
Data set [10] deals with MCF7. The experiment in a line: Inhibition of clonogenic survival of human MCF7 cells at 0.1 to 20 uM after 10 days by microscopy. Type of data set: functional, cell-based. An outline of the steps: as §1
For data set [11], the system named is MDA-MB-231. Nature of the data set: Inhibition of clonogenic survival of endocrine-resistant human MDA-MB-231 cells at 0.1 to 20 uM after 10 days by microscopy. The format is functional, cell-based. An outline of the steps:
as §1

Data set [12] deals with MCF7. Nature of the data set: Inhibition of clonogenic survival of tumor necrosis factor-resistant human MCF7 cells at 0.1 to 20 uM after 10 days by microscopy. Type of data set: functional, cell-based. In outline: as §1
Data set [13] concerns MCF7. Nature of the data set: Induction of apoptosis in human MCF7 cells assessed as appearance of nucleosomes in cytoplasm at 8.3 uM after 24 hrs by ELISA relative to DMSO control. The format is functional. An outline of the steps: as §2
Data set [14] relates to MCF7. Nature of the data set: Selectivity for tumor necrosis factor-resistant human MCF7 cells over human MCF10A cells.
The subject of data set [15] is MCF7. Nature of the data set: Increase in endogenous sphingosine-1-phosphate level in human MCF7 cells at 10 uM after by ESI/MS/MS analysis. The format is functional, cell-based. An outline of the steps: as §3
The test system of data set [16] is MDA-MB-231. The experiment in a line: Increase in endogenous sphingosine-1-phosphate level in endocrine-resistant human MDA-MB-231 cells at 10 uM after by ESI/MS/MS analysis. The format is functional, cell-based. In outline:
as §3

For data set [17], the system named is MCF7. The experiment in a line: Increase in endogenous sphingosine-1-phosphate level in tumor necrosis factor-resistant human MCF7 cells at 10 uM after by ESI/MS/MS analysis. The format is functional, cell-based. An outline of the steps: as §3

The source made the active and inactive calls. No cut-off for these calls is given here.

In the case of `CCCCCCCCCCCCCCNC(=O)[C@H](CO)/N=C/c1ccccc1`, the IC50 (usually the concentration that gives 50% inhibition) in data set [1] came to 4.7 µM; in data set [2] it was 2.4 µM; in data set [3], 7.7 µM. Moreover, the “fold change (FC)” value in data set [4] came to 5.4; in data set [6] it was 50. For the same compound, the Activity result in data set [5] is “Non-toxic”. Moreover, the result in data set [7], in data set [8], in [9], in data set [10], in data set [11] and in data set [12] was Active.

On to `CCCCCCCCCCCCCCNC(=O)[C@H](CO)NC(=O)C(C)(C)C`, for which the IC50 worked out at 6.7 µM in data set [1], 6.1 µM in [2] and 11.1 µM in data set [3]. Further, the result in data set [10], in data set [11] and in data set [12] was Active.

In the case of `CCCCCCCCCCCCCCNC(=O)[C@H](CO)NC(=O)c1cc(OC)cc(OC)c1`, the IC50 in [1] amounted to 11.2 µM; in data set [2], 6.6 µM; in data set [3], 15 µM. Moreover, the result in [10], in data set [11] and in [12] was Active.

On to `CCCCCCCCCCCCCCNC(=O)[C@H](CO)NCc1ccccc1`, for which the results for the IC50 in data set [1], in data set [2] and in data set [3] were 5 µM, 10.5 µM and 15.2 µM, respectively. In addition, the result in data set [10], in data set [11] and in data set [12] was Active.

Regarding `CCCCCCCCCCCCCCC[C@H](O)[C@@H](CO)NC(=O)CCCCCCC` (single isomer, unassigned), the 50% inhibitory concentration (IC50) worked out at 31.7 µM in data set [1], 41.4 µM in [2] and 49.6 µM in data set [3].

For the compound `CCCCCCCCCCCCCCNC(=O)[C@H](CO)NC(C)=O`, the results for the IC50 in data set [1], in data set [2] and in data set [3] were 44.7 µM, 75.1 µM and 52.7 µM, respectively. The outcome in [10], in data set [11] and in data set [12] was Active.

For `CCCCCCCCCCCCC/C=C/[C@@H](O)[C@H](CO)NC(=O)CCCCCCC`, the IC50 in data set [1] came out at 4.2 µM; in [2], 3 µM; in data set [3], 8.6 µM. The “fold change (FC)” value in [13] was 5. The Activity entry in [5] is reported as “Non-toxic”. For the same compound, the Ratio in data set [14] was over 50. Further, the outcome in data set [15], in data set [16] and in [17] was Active.

Consider `CCCCCCCCCCCCCCNC(=O)[C@H](CO)NC(=O)C1CCCCC1`, for which the figures for the 50% inhibitory concentration (IC50) in [1], in [2] and in data set [3] were 7.2 µM, 11.5 µM and 23.5 µM, respectively. The result in data set [10], in data set [11] and in data set [12] was Active.
